Assay results reported in article PMC7593347 (International Journal for Parasitology: Drugs and Drug …, 2020).
Where two headings read alike, the source gives them in different places.

What was measured:
C. parvum [1] = format: cell-based, Cryptosporidium parvum; conditions: for inhibition at 5 µM: Cryptosporidium parvum, HCT-8, 48 h, read-out: Parasite inhibition (%); for Parasite inhibition (%): C. parvum, 5 μM, HCT-8 cells, compound present from inoculation, 48 h
C. parvum HNJ-1 strain = assay: Initial epigenetic library compound screening for C. parvum; format: cell-based, Cryptosporidium parvum; conditions: for inhibition at 5 µM: Cryptosporidium parvum, HCT-8, 48 h, read-out: Parasite inhibition (%) (primary screening); for Parasite inhibition (%) (primary screening): 5 μM, 48 h, HCT-8 cells, vs DMSO, single experiment, single replicate
C. parvum [2] = conditions: ref Darkin-Rattray et al., 1996; cited from earlier work
HCT-8 cells = assay: Cytotoxicity to HCT-8 cells; format: cell-based, human; conditions: read-out: Host cell IC50
C. parvum [3] = assay: C. parvum growth when compound is added after invasion of host cells; format: cell-based, Cryptosporidium parvum; conditions: 5 μM added after 3 h invasion, further 45 h, compared with DMSO control
Summary of the method: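 HCT-8 cells (2 × 10^4/well) grown 24 h, infected with 5 × 10^4 HNJ-1 oocysts in RPMI-1640 for 3 h; test compound (5 μM) or DMSO then added for 45 h; nitazoxanide 5 μM as control. Methanol-fixed, BSA-blocked, Sporo-Glo stained; 42 fields/well imaged at 20×, parasites and nuclei counted automatically; relative to DMSO. Triplicate wells, three independent experiments.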

C. parvum [4] = conditions: read-out: IC50 against C. parvum, ref Bessoff et al., 2013, cited from earlier work
[5] = test system: acetylated histone H3K9 of C. parvum sporozoites; assay: Acetylated histone in extracellular parasites; format: cell-based, Cryptosporidium parvum; conditions: Fig. 4A, 10 μM, incubation 30 min
C. parvum [6] = conditions: 100 or 200 mg/kg; ref Theodos et al., 1998; cited from earlier work
T. gondii RH-2F = assay: T. gondii growth assay; format: cell-based, Toxoplasma gondii; conditions: 5 μM, positive control, HFF cells, 48 h

Row | SMILES | inhibition at 5 µM (C. parvum [1]) [%] | inhibition at 5 µM (C. parvum HNJ-1 strain) [%] | IC50 (HCT-8 cells; Homo sapiens, HCT-8, 48 h) [µM] | Parasite inhibition (%) (C. parvum [1]) | Parasite inhibition (%) (primary screening) (C. parvum HNJ-1 strain) | IC50 (HCT-8 cells; HCT-8 cells, 48 h) [µM] | also measured
1 | CCC(=O)CCCCC[C@@H]1NC(=O)[C@H]2CCCCN2C(=O)[C@H]([C@@H](C)CC)NC(=O)[C@H](Cc2cn(OC)c3ccccc23)NC1=O [Apicidin] | 83.5 ± 1.4 | 83 | 1.5 ± 0.1 | – | – | – | minimum concentration at which all C. parvum growth was inhibited (C. parvum [2]): 45 µM
2 | O=C1c2ccccc2C(=O)c2c(NCCc3ccc(O)cc3)ccc(NCCc3ccc(O)cc3)c21 [BML-266] | – | – | – | 64.7 ± 3.9% | 97 | 51.2 ± 0.6 | –
3 | CC(=O)Nc1ccc(C(=O)Nc2ccccc2N)cc1 [CI-994] | -15.7 ± 8.4 | 88 | 24.6 ± 2.4 | no effect on growth inhibition | – | – | –
4 | CN(C)c1ccc(C(=O)NCCCCCCC(=O)NO)cc1 [M-344] | – | – | – | 71.3 ± 1.7% | 71 | 2.3 ± 0.2 | –
5 | O=Nc1ccc(O)c2ncccc12 [NSC-3852] | – | – | – | 64.4 ± 0.4% | 88 | 36.7 ± 1 | –
6 | O=C(/C=C/C#Cc1cccc(NS(=O)(=O)c2ccccc2)c1)NO [Oxamflatin] | 49.8 ± 4 | 100 | 2.5 ± 0.1 | – | – | – | –
7 | O=C(CCCCCN1C(=O)c2cccc3cccc(c23)C1=O)NO [Scriptaid] | 4 ± 5.7 | 10 | 11.9 ± 1.3 | did not inhibit the growth | – | – | –
8 | CC(/C=C/C(=O)NO)=C\[C@@H](C)C(=O)c1ccc(N(C)C)cc1 [TrichostatinA] | – | – | – | 75.7 ± 0.8% | 76 | 1.6 ± 0.1 | –
9 | CC(=O)Oc1ccccc1C(=O)Nc1ncc([N+](=O)[O-])s1 [nitazoxanide] | – | – | – | – | – | – | relative number of C. parvum (C. parvum [3]): 44.9 ± 7.3%; IC50 (C. parvum [4]): 3.7 µM; IC50 (C. parvum [4]; listed as Nitazoxanide): ~3.7 µM; Density of bands of H3K9Ac/H3 normalized by the loading control [5]: increased; reduction of the parasite in C. parvum-infected SCID mice (C. parvum [6]): ineffective
10 | CCc1nc(N)nc(N)c1-c1ccc(Cl)cc1 [pyrimethamine] | – | – | – | – | – | – | growth of T. gondii (T. gondii RH-2F): completely inhibited
